In ChEMBL document CHEMBL1128243, “Three-dimensional quantitative structure-activity relationships of sulfonamide endothelin inhibitors” (J Med Chem, 1995):

Target: T1, Endothelin-1 receptor (Rattus norvegicus, UniProt P26684)
T1 sequence (P26684 whole entry): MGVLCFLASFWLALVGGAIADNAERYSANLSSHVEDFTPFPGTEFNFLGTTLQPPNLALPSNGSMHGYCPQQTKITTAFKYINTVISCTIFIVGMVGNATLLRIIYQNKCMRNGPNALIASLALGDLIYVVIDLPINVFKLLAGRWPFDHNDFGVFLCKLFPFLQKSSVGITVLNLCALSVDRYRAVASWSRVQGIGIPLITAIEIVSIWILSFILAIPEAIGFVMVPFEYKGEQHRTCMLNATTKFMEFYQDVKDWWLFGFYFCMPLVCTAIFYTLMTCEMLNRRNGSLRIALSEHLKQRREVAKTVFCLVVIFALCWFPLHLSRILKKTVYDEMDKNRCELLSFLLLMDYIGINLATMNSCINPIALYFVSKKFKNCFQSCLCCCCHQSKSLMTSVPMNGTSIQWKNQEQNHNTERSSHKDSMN
Experiment: Inhibition of [125I]endothelin-l binding to endothelin A receptor of rat thoracic aorta smooth muscle cells
Type: tissue-based
In short: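 Membranes from A10 rat thoracic aorta smooth muscle cells (cultured, trypsin-detached, stored at -70 °C, then thawed, homogenized and centrifuged to a membrane pellet). Samples filtered through glass fiber filters and washed, then filter-retained radioactivity counted.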

| SMILES | IC50 |
| --- | --- |
| Cc1noc(NS(=O)(=O)c2ccc(N)c3ccccc23)c1C | 3.5 µM |
| Cc1onc(NS(=O)(=O)c2ccc(N)cc2)c1Br | 0.51 µM |
| CC(=O)Nc1cccc2ccc(S(=O)(=O)Nc3onc(C)c3C)cc12 | 27.5 µM |
| CC(=O)Nc1ccc2ccc(S(=O)(=O)Nc3onc(C)c3C)cc2c1 | 42 µM |
| Cc1noc(NS(=O)(=O)c2cccc3c(NC(C)C)cccc23)c1C | 0.005 µM |
| Cc1noc(NS(=O)(=O)c2cccc3cc(N(C)C)ccc23)c1C | 0.84 µM |
| Cc1noc(NS(=O)(=O)c2cccc3ccc(N(C)C)cc23)c1C | 5.6 µM |
| CC(=O)Nc1ccc2cc(S(=O)(=O)Nc3onc(C)c3C)ccc2c1 | 3.8 µM |
| CC(=O)Nc1ccc(S(=O)(=O)Nc2onc(C)c2C)c2ccccc12 | 3.4 µM |
| Cc1noc(NS(=O)(=O)c2ccc3ccc(N(C)C)cc3c2)c1C | 1.4 µM |
| Cc1noc(NS(=O)(=O)c2cccc3c(N(C)C)cccc23)c1C [BMS-182874] | 0.015 µM |
| Cc1noc(NS(=O)(=O)c2ccc3ccc(N)cc3c2)c1C | 10 µM |
| Cc1onc(NS(=O)(=O)c2ccc(N)cc2)c1C [SULFATROXAZOLE] | 0.26 µM |
| Cc1noc(NS(=O)(=O)c2ccc3cccc(N)c3c2)c1C | 9.8 µM |
| Cc1noc(NS(=O)(=O)c2cccc3cc(N)ccc23)c1C | 2.4 µM |
| Cc1noc(NS(=O)(=O)c2cccc3c(N(C)C(C)C)cccc23)c1C | 0.004 µM |
| Cc1cc(NS(=O)(=O)c2ccc(O)cc2)no1 | 53 µM |
| Cc1noc(NS(=O)(=O)c2cccc3ccccc23)c1C | 3.1 µM |

The remaining compounds from weak to strong by IC50, led by results:

| IC50 | SMILES |
| --- | --- |
| 84 µM | Cc1noc(NS(=O)(=O)c2ccc(N(C)C)cc2)c1C |
| 31.5 µM | Cc1noc(NS(=O)(=O)c2ccc3cccc(N(C)C)c3c2)c1C |
| 24 µM | Cc1noc(NS(=O)(=O)c2ccc3c(N)cccc3c2)c1C |
| 5 µM | CCNc1ccc(S(=O)(=O)Nc2onc(C)c2C)cc1 |
| 1.45 µM | Cc1noc(NS(=O)(=O)c2cccc3ccc(N)cc23)c1C |
| 1.3 µM | CC(=O)Nc1ccc2c(S(=O)(=O)Nc3onc(C)c3C)cccc2c1 |
| 1.3 µM | Cc1noc(NS(=O)(=O)c2cccc(N)c2)c1C |
| 0.6 µM | Cc1noc(NS(=O)(=O)c2ccc3cc(N)ccc3c2)c1C |
| 0.016 µM | CC(=O)Nc1cccc2c(S(=O)(=O)Nc3noc(C)c3C)cccc12 |
| 0.015 µM | Cc1onc(NS(=O)(=O)c2cccc3c(N(C)C)cccc23)c1C |
